Assay results reported in PubChem BioAssay AID602403 (The Scripps Research Institute Molecular Screening Center, 2012).
Unmarked numbers belong to inactive results. Calls of active or inactive are those of the source.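 How the source made its calls: active means inhibition of the enzyme-probe labelling of at least 50% at one fixed dose; inactive means inhibition below 50%.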

The compounds below were run against Diacylglycerol lipase-alpha (Mus musculus) (UniProt Q6WQJ1) (assay: blocking of DAGLa probe labeling in membranes – biochemical, gel-based competitive ABPP, recombinant, fluorescence, selectivity assay for DAGLb inhibitor project, late-stage follow-up (AID 602403)). Conditions: HEK293T membrane mouse DAGLa, at 0.4 µM, hits give high values.
Method in brief: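 Test system: Membrane proteome of 293T HEK cells transiently overexpressing mouse DAGLa | Buffer or medium: DPBS | Also added: HT-01 probe, 1 µM | Schedule: Compound pre-incubation 30 min, probe labeling 30 min, both 37 °C | Detection: SDS-PAGE separation with in-gel fluorescence imaging of bands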

Sequence of Diacylglycerol lipase-alpha (Mus musculus) (Q6WQJ1 whole entry, looked up): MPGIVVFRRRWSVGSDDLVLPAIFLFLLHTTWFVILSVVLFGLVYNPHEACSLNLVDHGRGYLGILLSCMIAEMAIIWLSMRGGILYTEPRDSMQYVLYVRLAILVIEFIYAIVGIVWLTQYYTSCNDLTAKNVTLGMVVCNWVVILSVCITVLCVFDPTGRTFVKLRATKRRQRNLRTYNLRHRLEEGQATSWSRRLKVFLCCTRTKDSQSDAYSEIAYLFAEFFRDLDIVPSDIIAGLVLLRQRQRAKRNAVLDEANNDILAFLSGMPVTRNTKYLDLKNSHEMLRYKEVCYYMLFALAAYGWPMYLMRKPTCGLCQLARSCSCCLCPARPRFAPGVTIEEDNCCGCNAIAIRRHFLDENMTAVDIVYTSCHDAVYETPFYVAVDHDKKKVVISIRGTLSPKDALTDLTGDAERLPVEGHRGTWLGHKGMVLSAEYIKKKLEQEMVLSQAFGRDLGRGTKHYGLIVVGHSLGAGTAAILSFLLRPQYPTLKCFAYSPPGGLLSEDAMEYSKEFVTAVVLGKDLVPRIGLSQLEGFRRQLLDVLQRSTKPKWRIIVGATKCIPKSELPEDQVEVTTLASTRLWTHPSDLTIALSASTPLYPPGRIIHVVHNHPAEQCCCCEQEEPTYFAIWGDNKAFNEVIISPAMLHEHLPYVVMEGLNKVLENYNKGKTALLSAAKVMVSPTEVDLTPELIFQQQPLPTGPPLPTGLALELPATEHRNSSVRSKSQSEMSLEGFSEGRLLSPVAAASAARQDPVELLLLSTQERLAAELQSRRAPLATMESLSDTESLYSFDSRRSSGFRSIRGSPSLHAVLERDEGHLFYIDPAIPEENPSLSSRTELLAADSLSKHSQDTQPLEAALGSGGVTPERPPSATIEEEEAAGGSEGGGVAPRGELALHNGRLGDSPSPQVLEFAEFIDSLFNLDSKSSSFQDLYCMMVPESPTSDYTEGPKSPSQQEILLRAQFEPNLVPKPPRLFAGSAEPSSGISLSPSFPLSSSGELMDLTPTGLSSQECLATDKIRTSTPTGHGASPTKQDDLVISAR

Structure (SMILES)	inhibition
COc1ccc(-c2ccc(-c3cn(C(=O)N4CCCCC4c4ccccc4)nn3)cc2)cc1 (stereo not drawn)	0%
O=C(N1CCCCC1Cc1ccccc1)n1cc(-c2ccc(OC(F)(F)F)cc2)nn1 (stereo not drawn)	50% (active)
COc1ccccc1-c1ccc(-c2cn(C(=O)N3CCCCC3Cc3ccccc3)nn2)cc1 (stereo not drawn)	40%
